# Data taken from paper PMC6944222 (Toxicological Sciences, 2019).
# What was measured:
# [1] = tested on: expressed human CYP and CES enzymes; format: in vitro ADME; settings: for total in vivo CLint estimated with expressed enzymes: expressed enzyme-based IVIVE; for metabolism profile (enzymes responsible): human hepatic CYP and CES enzymes
# [2] = IVIVE of total hepatic intrinsic clearance; format: in vitro ADME, human; settings: for Hepatic CLint_vivo: model estimated; for total CLint_vivo estimated with HLMs and cytosol (subcellular fraction): subcellular fraction-based IVIVE
# Summary of the method: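 Pooled human liver microsomes and cytosol from 150 adults (75 male, 75 female). […] In vitro CLint was scaled to the in vivo hepatic value using microsomal or cytosolic protein content and liver weight. Enzyme ontogeny was expressed as a fraction of adult expression.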
# [3] = ref Willemin et al. (2015); cited from earlier work
# [4] = stated as known, no reference given; cited from earlier work
SMILES,total in vivo CLint estimated with expressed enzymes [1],metabolism profile (enzymes responsible) [1],Hepatic CLint_vivo ([2]; person five),Hepatic CLint_vivo ([2]; person four),Hepatic CLint_vivo ([2]; person one),Hepatic CLint_vivo ([2]; person six),Hepatic CLint_vivo ([2]; person three),Hepatic CLint_vivo ([2]; person two),in vivo CLint in cryopreserved hepatocytes [3],log Kow [4],contribution of CES enzymes to human hepatic metabolism ([1]; IVIVE of expressed enzyme data),total CLint_vivo estimated with HLMs and cytosol (subcellular fraction) [2]
"Cc1c(COC(=O)[C@@H]2[C@H](/C=C(\Cl)C(F)(F)F)C2(C)C)cccc1-c1ccccc1 (racemic) [Bifenthrin, bifenthrin]",145 l/h/kg liver,metabolized only by CYP enzymes,58 L/h,36 L/h,10 L/h,67 L/h,16 L/h,5 L/h,–,–,–,–
"CC1(C)[C@H](C(=O)OCc2cccc(Oc3ccccc3)c2)[C@@H]1C=C(Cl)Cl [CPM, cis-permethrin]","70,481 l/h/kg liver",metabolized by CYP and CES enzymes,186 L/h,115 L/h,34 L/h,217 L/h,51 L/h,20 L/h,60 l/h/kg liver,6.1,more than 70%,"6,68 l/h/kg liver"
"CC1(C)[C@H](C(=O)O[C@H](C#N)c2cccc(Oc3ccccc3)c2)[C@@H]1C=C(Br)Br [DLM, deltamethrin]","36,782 l/h/kg liver",–,2066 L/h,1282 L/h,375 L/h,2417 L/h,565 L/h,224 L/h,–,4.61,–,"7,418 l/h/kg liver"
